Measurements from ChEMBL document CHEMBL3994616, “Rational design, synthesis, and evaluation of novel 2,4-Chloro- and Hydroxy-Substituted diphenyl Benzofuro[3,2-b]Pyridines: Non-intercalative catalytic topoisomerase I and II dual inhibitor” (Eur J Med Chem, 2017).
Structures can show the parent of a compound that is named as a salt. Calls of active or inactive are those of the source. The calls are words filed in the database; no cut-off is given here.

How the values were obtained:
[1] = target: DNA topoisomerase 2-alpha (Homo sapiens) (UniProt P11388); experiment: Inhibition of human recombinant topoisomerase-2alpha-mediated relaxation of supercoiled pBR322 DNA at 100 uM after 30 mins by ethidium bromide staining based agarose gel electrophoresis method relative to control
Sequence of DNA topoisomerase 2-alpha (Homo sapiens) (P11388 whole entry): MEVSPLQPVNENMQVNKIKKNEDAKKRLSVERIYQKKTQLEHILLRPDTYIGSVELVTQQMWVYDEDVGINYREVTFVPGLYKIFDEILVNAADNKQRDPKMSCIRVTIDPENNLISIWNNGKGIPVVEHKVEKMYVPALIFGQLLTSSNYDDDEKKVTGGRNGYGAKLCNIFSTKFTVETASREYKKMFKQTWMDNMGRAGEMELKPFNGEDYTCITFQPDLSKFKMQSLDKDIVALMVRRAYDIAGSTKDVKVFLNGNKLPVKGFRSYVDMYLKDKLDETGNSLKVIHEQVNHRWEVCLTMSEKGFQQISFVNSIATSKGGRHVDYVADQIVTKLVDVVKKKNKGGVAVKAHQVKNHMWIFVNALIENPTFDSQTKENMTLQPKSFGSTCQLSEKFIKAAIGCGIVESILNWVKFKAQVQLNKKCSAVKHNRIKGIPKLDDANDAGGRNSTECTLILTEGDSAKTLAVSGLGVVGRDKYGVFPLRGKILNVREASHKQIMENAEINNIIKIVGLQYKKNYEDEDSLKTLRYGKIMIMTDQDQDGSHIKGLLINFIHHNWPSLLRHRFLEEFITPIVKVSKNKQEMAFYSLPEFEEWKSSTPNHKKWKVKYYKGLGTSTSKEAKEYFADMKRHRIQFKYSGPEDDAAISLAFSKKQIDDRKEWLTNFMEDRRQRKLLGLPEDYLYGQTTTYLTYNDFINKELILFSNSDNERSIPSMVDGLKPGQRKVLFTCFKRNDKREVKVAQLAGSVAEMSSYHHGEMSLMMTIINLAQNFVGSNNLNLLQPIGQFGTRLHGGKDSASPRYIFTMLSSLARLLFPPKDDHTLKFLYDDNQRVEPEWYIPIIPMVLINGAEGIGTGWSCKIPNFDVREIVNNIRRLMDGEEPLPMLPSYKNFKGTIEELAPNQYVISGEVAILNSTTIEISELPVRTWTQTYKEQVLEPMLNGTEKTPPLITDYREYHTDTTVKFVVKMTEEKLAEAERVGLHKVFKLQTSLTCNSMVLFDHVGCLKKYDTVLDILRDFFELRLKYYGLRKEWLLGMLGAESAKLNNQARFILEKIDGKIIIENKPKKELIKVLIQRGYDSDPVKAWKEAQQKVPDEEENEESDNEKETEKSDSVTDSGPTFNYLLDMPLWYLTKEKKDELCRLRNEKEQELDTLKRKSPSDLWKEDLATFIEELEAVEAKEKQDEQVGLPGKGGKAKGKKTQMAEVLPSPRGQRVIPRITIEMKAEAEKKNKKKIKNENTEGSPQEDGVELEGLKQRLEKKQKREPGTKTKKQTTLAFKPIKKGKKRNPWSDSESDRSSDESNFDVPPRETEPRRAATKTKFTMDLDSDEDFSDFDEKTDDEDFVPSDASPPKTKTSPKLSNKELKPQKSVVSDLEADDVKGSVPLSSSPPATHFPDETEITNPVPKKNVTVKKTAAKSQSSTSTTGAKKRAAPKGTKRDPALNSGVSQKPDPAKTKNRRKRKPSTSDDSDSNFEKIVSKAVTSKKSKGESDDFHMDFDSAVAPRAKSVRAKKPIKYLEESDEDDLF

[2] = tested on: HCT-15; experiment: Antiproliferative activity against human HCT15 cells after 72 hrs by CCK8 assay; type: functional, cell-based; conditions: HCT-15, 72 h
How it was run: (§1)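 Cells seeded at 2-4 x 10⁴ per well, cultured overnight in medium with 10% FBS at 37 °C, 5% CO₂, then serum-starved 4 h. Graded compound concentrations added for 72 h, CCK-8 added for a further 4 h, absorbance read at 450 nm. IC50 from a four-parameter logistic fit. Results come from three experiments, each in triplicate.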

[3] = tested on: T47D; experiment: Antiproliferative activity against human T47D cells after 72 hrs by CCK8 assay; type: functional, cell-based; how it was run: as §1
[4] = tested on: HeLa; experiment: Antiproliferative activity against human HeLa cells after 72 hrs by CCK8 assay; type: functional, cell-based
[5] = target: T1, Topoisomerase I/II (Homo sapiens) (UniProt P11387+P11388); experiment: Inhibition of topoisomerase-1/topoisomerase-2 in human HCT15 cell nuclear extract at 25 uM preincubated for 24 hrs followed by supercoiled pBR322 DNA addition measured after 20 mins by ethidium bromide staining based agarose gel electrophoresis method relative to control; type: protein assay
T1 sequence (P11387 whole entry, looked up): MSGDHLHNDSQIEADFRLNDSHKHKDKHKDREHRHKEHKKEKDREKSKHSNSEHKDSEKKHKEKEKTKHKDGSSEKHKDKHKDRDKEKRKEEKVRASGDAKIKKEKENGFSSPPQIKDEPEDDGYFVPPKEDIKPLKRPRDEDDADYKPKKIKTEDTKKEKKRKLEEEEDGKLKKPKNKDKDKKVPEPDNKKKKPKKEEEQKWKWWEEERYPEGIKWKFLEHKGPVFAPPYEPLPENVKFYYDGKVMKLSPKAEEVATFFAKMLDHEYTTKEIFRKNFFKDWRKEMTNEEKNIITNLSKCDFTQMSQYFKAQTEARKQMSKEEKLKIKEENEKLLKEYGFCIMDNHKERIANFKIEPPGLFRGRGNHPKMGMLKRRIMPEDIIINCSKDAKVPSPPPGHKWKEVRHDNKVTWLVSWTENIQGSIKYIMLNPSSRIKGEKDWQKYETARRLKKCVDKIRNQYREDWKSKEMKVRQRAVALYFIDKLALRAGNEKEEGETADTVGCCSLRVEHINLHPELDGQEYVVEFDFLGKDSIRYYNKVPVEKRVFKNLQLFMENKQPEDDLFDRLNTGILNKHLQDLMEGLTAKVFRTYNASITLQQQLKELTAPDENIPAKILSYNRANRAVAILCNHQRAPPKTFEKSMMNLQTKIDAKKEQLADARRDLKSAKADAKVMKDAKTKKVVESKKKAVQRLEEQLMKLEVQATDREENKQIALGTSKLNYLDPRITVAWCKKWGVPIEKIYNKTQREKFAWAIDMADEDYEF
T1 sequence (P11388 whole entry, looked up): as the sequence (P11388 whole entry) above
How it was run: (§2)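 HCT15 cells treated 24 h at 25, 50 or 100 µM, then nuclear fractions prepared. Nuclear extract incubated with 100 ng pBR322 at 37 °C to read relaxation by endogenous topo I/II. Products run on 1.0% agarose at 50 V for 50 min in TAE, EtBr-stained, UV-visualized. Inhibition percent averaged over three experiments.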

[6] = target: T1, Topoisomerase I/II (Homo sapiens); experiment: Inhibition of topoisomerase-1/topoisomerase-2 in human HCT15 cell nuclear extract at 50 uM preincubated for 24 hrs followed by supercoiled pBR322 DNA addition measured after 20 mins by ethidium bromide staining based agarose gel electrophoresis method relative to control; type: protein assay; how it was run: as §2
[7] = target: DNA topoisomerase 2-alpha (Homo sapiens) (UniProt P11388); experiment: Poison activity at human recombinant topoisomerase 2 in human HCT15 cells assessed as […] at 50 uM after 2 hrs by Western blot method; type: cell-based
[8] = tested on: HCT-15; experiment: Induction of DNA damage in human HCT15 cells assessed as comet tail formation at 30 uM after 24 hrs using SYBRGreen stain by electrophoresis based fluorescence microscopic method (reference value: 3 +/- 1.1%); type: functional
[9] = tested on: HCT-15; experiment: Induction of DNA damage in human HCT15 cells assessed as comet tail formation at 10 uM after 24 hrs using SYBRGreen stain by electrophoresis based fluorescence microscopic method (reference value: 3 +/- 1.1%); type: functional
[10] = tested on: HCT-15; experiment: Induction of DNA damage in human HCT15 cells assessed as increase in gammaH2AX level at 30 uM after 24 hrs by Western blot method; type: functional, cell-based
How it was run: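 HCT15 cells exposed to 30 µM for 24 h, then lysed. 60 µg protein per sample run on 12% SDS-PAGE, and γ-H2AX detected by western blot.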

[11] = target: DNA topoisomerase 2-alpha (Homo sapiens) (UniProt P11388); conditions: 250 uM
[12] = species: Bos taurus; experiment: Induction of calf thymus DNA intercalation assessed as inhibition of ethidium bromide binding to DNA after 30 mins by fluorescence assay
How it was run: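 Calf thymus DNA ([…]) premixed with EtBr ([…]) in 10 mM Tris buffer pH 7.2, 30 min at room temperature with shaking. Compound then added at increasing concentrations […], final DMSO 1% (vehicle for untreated control), further 30 min at room temperature. EtBr fluorescence read at 471 nm excitation, emission spectrum collected 500–700 nm.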

[13] = tested on: HCT-15; experiment: Potency index, ratio of camptothecin IC50 to compound IC50 for human HCT15 cells; type: functional
[14] = tested on: HCT-15; experiment: Potency index, ratio of etoposide IC50 to compound IC50 for human HCT15 cells; type: functional
[15] = tested on: HCT-15; experiment: Potency index, ratio of adriamycin IC50 to compound IC50 for human HCT15 cells; type: functional
[16] = target: DNA topoisomerase 2-alpha (Homo sapiens) (UniProt P11388); experiment: Poison activity at human recombinant topoisomerase 2 alpha assessed as stabilization of enzyme-DNA cleavable complex by measuring formation of linear DNA at 100 to 500 uM using supercoiled pBR322 DNA after 30 mins by ethidium bromide staining based agarose gel electrophoresis method
How it was run: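 250 ng supercoiled pBR322 preincubated with 3 units human topo II for 10 min in topo II relaxation buffer. Compound then added at 100 or 500 µM and incubated 30 min more at 37 °C. SDS stop, proteinase K 0.25 mg/mL at 45 °C for 30 min. Run on 1% agarose with EtBr at 30 V for 6 h, linear DNA band scored.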

[17] = target: DNA topoisomerase 2-alpha (Homo sapiens) (UniProt P11388); experiment: Inhibition of human topoisomerase-2 alpha-mediated kinetoplast DNA decatenation after 30 mins by ethidium bromide staining based agarose gel electrophoresis
How it was run: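 75 ng kDNA in 50 mM Tris-HCl pH 8.0, 120 mM KCl, 10 mM MgCl₂, 0.5 mM DTT, 0.5 mM ATP, 30 µg/mL BSA. Compound added at 250 or 500 µM final, reaction started with 3 units topo II, 10 µL, 30 min at 37 °C. Stopped with SDS/ficoll/dye, proteinase K 0.25 mg/mL for 30 min. Run on 1.2% agarose containing EtBr.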

[18] = species: Bos taurus; experiment: Induction of calf thymus DNA intercalation assessed as inhibition of ethidium bromide binding to DNA up to 40 uM after 30 mins by fluorescence assay
How it was run: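 Calf thymus DNA ([…]) premixed with EtBr ([…]) in 10 mM Tris, pH 7.2, for 30 min at room temperature. Compound added at increasing concentrations […], with 1% DMSO final in all wells including control. Incubated 30 min more with shaking. Fluorescence excited at 471 nm, emission collected 500-700 nm.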

[19] = target: T1, Topoisomerase I/II (Homo sapiens); experiment: Inhibition of topoisomerase-1/topoisomerase-2 in human HCT15 cell nuclear extract at 100 uM preincubated for 24 hrs followed by supercoiled pBR322 DNA addition measured after 20 mins by ethidium bromide staining based agarose gel electrophoresis method relative to control; type: protein assay; how it was run: as §2
[20] = target: T1, Topoisomerase I/II (Homo sapiens); experiment: Inhibition of topoisomerase-1/topoisomerase-2 in human HCT15 cell nuclear extract preincubated for 24 hrs followed by supercoiled pBR322 DNA addition measured after 20 mins by ethidium bromide staining based agarose gel electrophoresis method; type: protein assay; how it was run: as §2
[21] = tested on: HCT-15; experiment: Induction of apoptosis in human HCT15 cells assessed as increase in cleaved PARP level after 24 hrs by Western blot method; type: functional, cell-based
How it was run: (§3)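 HCT15 cells grown to 80% confluency, then treated 24 h at […]. Lysis buffer: Tris/NaCl/1% Triton X-100 with protease inhibitors. 60 µg protein run on 12% SDS-PAGE and transferred to PVDF. Blocked in 5% milk/TBST, primary antibodies 1:1000 for 2-3 h, HRP anti-rabbit 1:2000 for 2 h, ECL detection.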

[22] = tested on: HCT-15; experiment: Induction of apoptosis in human HCT15 cells assessed as increase in Bax level after 24 hrs by Western blot method; type: functional, cell-based; how it was run: as §3
[23] = tested on: HCT-15; experiment: Induction of apoptosis in human HCT15 cells assessed as decrease in Bcl2 level after 24 hrs by Western blot method; type: functional, cell-based; how it was run: as §3

Structure (SMILES)	inhibition [1]	IC50 [2] [µM]	IC50 [3] [µM]	IC50 [4] [µM]	also measured
Oc1cccc(-c2cc(-c3ccccc3Cl)c3oc4ccccc4c3n2)c1	60.2%	1.4	0.1	4.3	–
CC[C@@]1(O)C(=O)OCc2c1cc1n(c2=O)Cc2cc3ccccc3nc2-1 [CAMPTOTHECIN]	–	0.6	2.1	0.09	inhibition [5]: 74.6%; inhibition [6]: 80.5%
Oc1ccccc1-c1cc(-c2ccccc2Cl)c2oc3ccccc3c2n1	58.2%	0.3	3	10.9	–
Oc1ccccc1-c1cc(-c2ccc(Cl)cc2)nc2c1oc1ccccc12	86.7%	> 50	> 50	9.5	–
Oc1ccc(-c2cc(-c3ccccc3Cl)c3oc4ccccc4c3n2)cc1	52.7%	46.2	0.8	15.9	–
COc1cc([C@@H]2c3cc4c(cc3[C@@H](O[C@@H]3O[C@@H]5CO[C@@H](C)O[C@H]5[C@H](O)[C@H]3O)[C@H]3COC(=O)[C@H]23)OCO4)cc(OC)c1O [ETOPOSIDE]	–	5.4	7	9.1	Activity [7]: Active; Activity [8]: 65.5%; Activity [9]: 46.3%; Activity [10]: Active; inhibition [5]: 36.1%; inhibition [6]: 60.9%; inhibition [11]: Active
COc1cc(NS(C)(=O)=O)ccc1Nc1c2ccccc2nc2ccccc12	–	–	–	–	inhibition [12]: Dose-dependent effect
Oc1ccccc1-c1cc(-c2ccccc2Cl)nc2c1oc1ccccc12	85.6%	0.4	3.9	2.8	–
C[C@@H](CN1CC(=O)NC(=O)C1)N1CC(=O)NC(=O)C1 [DEXRAZOXANE]	–	–	–	–	Activity [8]: 5.5%; Activity [10]: inactive
Cc1c2ccncc2c(C)c2c1[nH]c1ccccc12	–	–	–	–	inhibition [11]: Active
Oc1cccc(-c2cc(-c3ccc(Cl)cc3)nc3c2oc2ccccc23)c1	87.9%	0.2	2.1	5.7	–
Oc1cccc(-c2cc(-c3ccccc3Cl)nc3c2oc2ccccc23)c1	82.9%	1.6	1.5	4.4	–
Oc1cccc(-c2cc(-c3ccc(Cl)cc3)c3oc4ccccc4c3n2)c1	inactive	> 50	2	11.1	–
Oc1cccc(-c2cc(-c3cccc(Cl)c3)c3oc4ccccc4c3n2)c1	35%	5.9	1.2	6.4	–
Oc1ccc(-c2cc(-c3cccc(Cl)c3)nc3c2oc2ccccc23)cc1	95.4%	0.2	1.9	0.9	–
Oc1ccc(-c2cc(-c3cccc(Cl)c3)c3oc4ccccc4c3n2)cc1	4.9%	5.9	> 50	> 50	–
Oc1ccccc1-c1cc(-c2ccc(Cl)cc2)c2oc3ccccc3c2n1	55.8%	> 50	> 50	> 50	–
Oc1ccccc1-c1cc(-c2cccc(Cl)c2)c2oc3ccccc3c2n1	4.7%	> 50	> 50	> 50	–
Oc1ccc(-c2cc(-c3ccccc3Cl)nc3c2oc2ccccc23)cc1	92.8%	0.4	6.1	3.9	–
Oc1ccc(-c2cc(-c3ccc(Cl)cc3)c3oc4ccccc4c3n2)cc1	65.6%	21.3	11.6	11.8	–
Oc1cccc(-c2cc(-c3cccc(Cl)c3)nc3c2oc2ccccc23)c1	85.4%	0.4	1.4	4.3	–
Oc1ccccc1-c1cc(-c2cccc(Cl)c2)nc2c1oc1ccccc12	84%	0.01	0.4	5.2	Ratio IC50 [13]: 60; Ratio IC50 [14]: 540; Ratio IC50 [15]: 100
Oc1ccc(-c2cc(-c3ccc(Cl)cc3)nc3c2oc2ccccc23)cc1	100%	0.2	5.9	4.3	Activity [16]: inactive; inhibition [17]: Dose-dependent effect; Activity [7]: inactive; Activity [8]: 6.3%; Activity [10]: inactive; inhibition [18]: inactive; inhibition [5]: 38.2%; inhibition [6]: 45.5%; inhibition [19]: 58.4%; inhibition [20]: Dose-dependent effect; Activity [21]: Dose-dependent effect; Activity [22]: Dose-dependent effect; Activity [23]: Dose-dependent effect
COc1cccc2c1C(=O)c1c(O)c3c(c(O)c1C2=O)C[C@@](O)(C(=O)CO)C[C@@H]3O[C@H]1C[C@H](N)[C@H](O)[C@H](C)O1 [DOXORUBICIN HYDROCHLORIDE]	–	1	0.3	–	–
